What was measured:
Conditions in all cases: stereoisomer not certain
[1] = molecular target: T1, UniProt Q8VGC6
T1 sequence (whole entry): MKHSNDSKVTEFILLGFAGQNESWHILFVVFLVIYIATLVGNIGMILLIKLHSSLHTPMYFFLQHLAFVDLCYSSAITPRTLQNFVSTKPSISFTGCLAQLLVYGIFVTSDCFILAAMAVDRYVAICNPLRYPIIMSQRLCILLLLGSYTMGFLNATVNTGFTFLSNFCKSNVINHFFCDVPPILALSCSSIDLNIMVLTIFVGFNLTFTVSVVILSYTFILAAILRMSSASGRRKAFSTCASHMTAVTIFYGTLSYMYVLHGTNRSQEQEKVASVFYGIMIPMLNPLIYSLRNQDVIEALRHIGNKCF
In short: (§1)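 Each entry records the cell line, G-protein, co-transfected protein and tags used. Methods varied with the source, often transient luciferase assays in mammalian cell lines. A receptor–molecule pair is called responsive (active) if the original authors judged its signal statistically different from baseline and non-responsive (inactive) otherwise.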

[2] = molecular target: T2, UniProt Q8VGD7
T2 sequence (whole entry): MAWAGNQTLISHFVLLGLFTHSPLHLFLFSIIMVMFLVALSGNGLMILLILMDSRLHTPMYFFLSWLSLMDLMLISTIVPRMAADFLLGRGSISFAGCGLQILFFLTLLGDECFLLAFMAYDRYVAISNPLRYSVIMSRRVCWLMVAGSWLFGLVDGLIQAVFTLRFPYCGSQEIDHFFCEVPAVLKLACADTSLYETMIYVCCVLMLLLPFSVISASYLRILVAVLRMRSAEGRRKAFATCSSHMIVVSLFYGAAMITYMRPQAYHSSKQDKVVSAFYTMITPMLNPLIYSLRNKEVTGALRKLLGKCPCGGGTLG
In short: as §1

[3] = molecular target: T3, UniProt Q8VGH1
T3 sequence (whole entry): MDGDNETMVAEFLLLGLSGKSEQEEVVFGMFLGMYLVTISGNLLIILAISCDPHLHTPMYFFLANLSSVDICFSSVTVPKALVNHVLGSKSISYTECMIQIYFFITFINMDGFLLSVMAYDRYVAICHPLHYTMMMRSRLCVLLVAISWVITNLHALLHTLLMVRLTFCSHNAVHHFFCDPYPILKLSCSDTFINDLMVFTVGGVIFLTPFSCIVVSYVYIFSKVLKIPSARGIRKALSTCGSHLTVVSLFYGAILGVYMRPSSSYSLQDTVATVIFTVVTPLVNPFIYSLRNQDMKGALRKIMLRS
In short: as §1

[4] = molecular target: T4, UniProt Q8VGJ1
T4 sequence (whole entry): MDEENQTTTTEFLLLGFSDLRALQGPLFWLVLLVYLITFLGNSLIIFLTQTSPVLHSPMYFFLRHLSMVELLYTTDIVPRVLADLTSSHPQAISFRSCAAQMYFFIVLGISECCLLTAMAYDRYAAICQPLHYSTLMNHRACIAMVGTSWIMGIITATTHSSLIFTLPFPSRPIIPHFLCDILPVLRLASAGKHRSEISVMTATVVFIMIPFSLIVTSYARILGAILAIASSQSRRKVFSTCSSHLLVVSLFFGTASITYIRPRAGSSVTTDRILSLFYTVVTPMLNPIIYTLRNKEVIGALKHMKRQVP
In short: as §1

[5] = molecular target: T5, UniProt Q8VGJ3
T5 sequence (whole entry): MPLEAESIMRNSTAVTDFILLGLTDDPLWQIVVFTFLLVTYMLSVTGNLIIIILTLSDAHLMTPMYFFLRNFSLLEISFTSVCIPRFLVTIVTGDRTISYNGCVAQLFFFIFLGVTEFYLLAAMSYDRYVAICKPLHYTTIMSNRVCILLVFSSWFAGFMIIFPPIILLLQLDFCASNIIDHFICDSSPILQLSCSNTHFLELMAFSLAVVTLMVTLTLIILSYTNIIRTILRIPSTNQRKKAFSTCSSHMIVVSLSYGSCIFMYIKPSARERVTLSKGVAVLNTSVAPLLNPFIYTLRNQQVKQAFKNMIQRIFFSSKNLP
In short: as §1

[6] = molecular target: T6, UniProt Q8VGJ5
T6 sequence (whole entry): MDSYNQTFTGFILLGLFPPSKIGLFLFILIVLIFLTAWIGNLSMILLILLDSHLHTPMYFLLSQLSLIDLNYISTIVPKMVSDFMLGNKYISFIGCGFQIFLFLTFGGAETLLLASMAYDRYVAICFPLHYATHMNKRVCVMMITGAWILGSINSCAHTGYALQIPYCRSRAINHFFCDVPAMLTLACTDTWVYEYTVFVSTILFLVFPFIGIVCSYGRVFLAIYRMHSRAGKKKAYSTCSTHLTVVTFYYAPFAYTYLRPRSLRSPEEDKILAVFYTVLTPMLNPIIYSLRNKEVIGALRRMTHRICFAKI
In short: as §1

[7] = molecular target: T7, UniProt Q8VGL0
T7 sequence (whole entry): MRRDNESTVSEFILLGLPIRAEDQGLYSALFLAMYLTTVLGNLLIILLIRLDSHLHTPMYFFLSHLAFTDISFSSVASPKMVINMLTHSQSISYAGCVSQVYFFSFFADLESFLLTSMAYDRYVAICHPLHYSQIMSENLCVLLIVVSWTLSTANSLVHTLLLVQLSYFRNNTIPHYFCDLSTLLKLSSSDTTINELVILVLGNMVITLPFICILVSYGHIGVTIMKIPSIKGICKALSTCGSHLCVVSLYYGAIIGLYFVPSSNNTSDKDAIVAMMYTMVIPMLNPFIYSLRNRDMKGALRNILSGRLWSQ
In short: as §1

[8] = molecular target: T8, UniProt Q8VGL7
T8 sequence (whole entry): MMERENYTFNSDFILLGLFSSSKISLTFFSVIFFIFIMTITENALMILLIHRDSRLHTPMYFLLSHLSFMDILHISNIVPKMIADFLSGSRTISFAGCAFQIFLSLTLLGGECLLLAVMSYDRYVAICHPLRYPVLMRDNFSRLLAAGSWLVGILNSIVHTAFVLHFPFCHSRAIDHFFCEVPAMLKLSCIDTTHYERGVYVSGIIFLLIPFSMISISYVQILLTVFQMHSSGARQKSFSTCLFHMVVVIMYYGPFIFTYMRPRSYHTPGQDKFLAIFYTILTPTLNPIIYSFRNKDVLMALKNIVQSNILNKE
In short: as §1

[9] = molecular target: T9, UniProt Q8VGM2
T9 sequence (whole entry): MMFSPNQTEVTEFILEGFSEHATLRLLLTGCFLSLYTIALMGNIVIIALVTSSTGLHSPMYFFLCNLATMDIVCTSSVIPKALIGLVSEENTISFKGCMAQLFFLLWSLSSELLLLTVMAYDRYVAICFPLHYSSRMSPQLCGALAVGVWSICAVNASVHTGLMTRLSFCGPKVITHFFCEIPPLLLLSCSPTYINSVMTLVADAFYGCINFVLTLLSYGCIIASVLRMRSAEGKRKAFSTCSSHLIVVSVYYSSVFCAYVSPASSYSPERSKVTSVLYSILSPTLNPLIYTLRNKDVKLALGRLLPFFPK
In short: as §1

[10] = molecular target: T10, UniProt Q8VGP6
T10 sequence (whole entry): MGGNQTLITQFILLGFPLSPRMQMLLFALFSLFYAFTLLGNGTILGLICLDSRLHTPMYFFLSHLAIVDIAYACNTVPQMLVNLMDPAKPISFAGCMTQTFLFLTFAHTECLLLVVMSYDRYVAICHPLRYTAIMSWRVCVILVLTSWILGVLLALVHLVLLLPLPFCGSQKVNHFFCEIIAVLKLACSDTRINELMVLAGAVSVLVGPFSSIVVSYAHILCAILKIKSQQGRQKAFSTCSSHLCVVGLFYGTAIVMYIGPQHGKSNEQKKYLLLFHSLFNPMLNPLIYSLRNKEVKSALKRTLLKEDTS
In short: as §1

[11] = molecular target: T11, UniProt Q8VGQ3
T11 sequence (whole entry): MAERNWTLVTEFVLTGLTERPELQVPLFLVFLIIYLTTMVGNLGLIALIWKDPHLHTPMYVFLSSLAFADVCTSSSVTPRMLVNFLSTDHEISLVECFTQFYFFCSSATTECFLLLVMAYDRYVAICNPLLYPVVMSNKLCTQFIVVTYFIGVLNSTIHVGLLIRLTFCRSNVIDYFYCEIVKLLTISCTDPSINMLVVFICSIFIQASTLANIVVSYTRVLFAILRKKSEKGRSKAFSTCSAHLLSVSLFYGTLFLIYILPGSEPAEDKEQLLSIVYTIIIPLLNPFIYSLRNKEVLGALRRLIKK
In short: as §1

[12] = molecular target: T12, UniProt Q8VGT4
T12 sequence (whole entry): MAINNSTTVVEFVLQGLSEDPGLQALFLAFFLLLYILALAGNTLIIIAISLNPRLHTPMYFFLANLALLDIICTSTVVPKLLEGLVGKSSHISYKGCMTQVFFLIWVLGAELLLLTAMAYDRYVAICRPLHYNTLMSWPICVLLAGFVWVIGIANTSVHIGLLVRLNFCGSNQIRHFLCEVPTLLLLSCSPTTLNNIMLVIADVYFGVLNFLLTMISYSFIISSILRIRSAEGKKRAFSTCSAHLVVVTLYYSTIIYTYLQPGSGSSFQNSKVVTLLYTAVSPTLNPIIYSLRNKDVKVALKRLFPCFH
In short: as §1

[13] = molecular target: T13, UniProt Q8VGU3
T13 sequence (whole entry): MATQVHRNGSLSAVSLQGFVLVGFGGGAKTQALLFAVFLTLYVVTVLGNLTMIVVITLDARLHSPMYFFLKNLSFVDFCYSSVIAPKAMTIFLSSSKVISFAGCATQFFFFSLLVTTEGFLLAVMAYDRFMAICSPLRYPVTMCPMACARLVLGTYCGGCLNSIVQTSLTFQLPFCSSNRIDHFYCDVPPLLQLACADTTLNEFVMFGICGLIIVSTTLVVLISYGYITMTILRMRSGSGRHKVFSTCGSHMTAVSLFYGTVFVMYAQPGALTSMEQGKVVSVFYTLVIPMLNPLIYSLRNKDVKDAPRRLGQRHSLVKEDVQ
In short: as §1

[14] = molecular target: T14, UniProt Q8VGV1
T14 sequence (whole entry): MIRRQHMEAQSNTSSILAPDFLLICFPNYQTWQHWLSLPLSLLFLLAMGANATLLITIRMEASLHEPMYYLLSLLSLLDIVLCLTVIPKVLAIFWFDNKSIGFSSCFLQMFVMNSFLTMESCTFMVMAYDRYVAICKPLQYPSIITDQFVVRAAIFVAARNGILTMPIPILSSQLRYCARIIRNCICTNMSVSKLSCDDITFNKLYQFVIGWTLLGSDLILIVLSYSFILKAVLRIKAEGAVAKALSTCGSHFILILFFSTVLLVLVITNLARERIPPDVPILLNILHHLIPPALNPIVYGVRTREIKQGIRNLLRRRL
In short: as §1

[15] = molecular target: T15, UniProt Q8VGV7
T15 sequence (whole entry): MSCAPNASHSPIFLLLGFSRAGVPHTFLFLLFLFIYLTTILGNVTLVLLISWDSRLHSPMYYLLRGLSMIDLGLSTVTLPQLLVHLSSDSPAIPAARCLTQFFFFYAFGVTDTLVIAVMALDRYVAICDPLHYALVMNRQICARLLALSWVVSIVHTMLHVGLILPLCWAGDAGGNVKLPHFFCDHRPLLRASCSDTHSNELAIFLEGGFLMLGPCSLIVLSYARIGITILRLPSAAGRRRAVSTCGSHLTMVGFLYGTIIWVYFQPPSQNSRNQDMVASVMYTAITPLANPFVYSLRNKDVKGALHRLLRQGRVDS
In short: as §1

[16] = molecular target: T16, UniProt Q8VGX3
T16 sequence (whole entry): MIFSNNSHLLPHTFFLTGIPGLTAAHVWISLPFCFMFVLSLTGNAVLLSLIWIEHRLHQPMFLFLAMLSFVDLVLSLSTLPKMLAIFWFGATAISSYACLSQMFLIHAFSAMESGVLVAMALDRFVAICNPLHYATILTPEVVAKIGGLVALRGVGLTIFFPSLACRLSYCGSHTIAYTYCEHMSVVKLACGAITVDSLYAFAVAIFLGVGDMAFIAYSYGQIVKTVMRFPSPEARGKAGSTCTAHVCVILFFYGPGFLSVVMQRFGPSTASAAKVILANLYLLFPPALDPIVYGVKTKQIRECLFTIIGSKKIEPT
In short: as §1

[17] = molecular target: T17, UniProt Q8VGX5
T17 sequence (whole entry): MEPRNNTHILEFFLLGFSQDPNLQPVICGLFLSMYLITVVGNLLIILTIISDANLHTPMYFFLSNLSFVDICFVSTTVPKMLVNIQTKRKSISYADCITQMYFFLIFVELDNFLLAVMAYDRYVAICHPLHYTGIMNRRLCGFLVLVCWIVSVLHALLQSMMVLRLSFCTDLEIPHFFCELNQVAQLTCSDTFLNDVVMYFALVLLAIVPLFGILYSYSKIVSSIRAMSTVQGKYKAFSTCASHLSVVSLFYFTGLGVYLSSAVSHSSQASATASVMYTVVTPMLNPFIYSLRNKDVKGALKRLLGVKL
In short: as §1

Measured: odorant receptor agonist call

C=C(C)C1CCC(C)C(=O)C1 (configuration not stated)
active: [1] | [6] | [7] | [11] | [17]
inactive: all other assays above

— the M2OR odorant receptor database
